Experimental data reported in ChEMBL document CHEMBL4414574, “Structure-Based Discovery and Development of a Series of Potent and Selective Bromodomain and Extra-Terminal Protein Inhibitors” (J Med Chem, 2019).
Active and inactive are the calls of the source. No cut-off for these calls is given here.

Key:
[1] = Cmax in ICR mouse plasma at 100 mg/kg, po administered via gavage measured after 0.25 to 24 hrs by UPLC/MS analysis; assay type: ADME, organism-based; parameters: dose 100 mg/kg, route oral
Summary of the method: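 Male ICR mice dosed orally in 1% DMSO/0.5% HPMC vehicle; plasma or brain drug levels used to derive Tmax, Cmax, AUC0-t, AUC0-inf and T1/2.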

[2] = AUC (0 to infinity) in rat plasma at 3 mg/kg, iv; assay type: ADME, organism-based; parameters: dose 3 mg/kg, route intravenous, time infinity
Summary of the method: (§1)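 Compound was given orally or intravenously in 1% DMSO/0.5% HPMC vehicle. Concentrations in plasma, or in brain where stated, gave Tmax, Cmax, T1/2, AUC0-t and AUC0-inf.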

[3] = target: Serine/threonine-protein kinase PLK1 (Homo sapiens) (UniProt P53350); assay: Inhibition of full-length recombinant human His-tagged PLK1 expressed in baculovirus expression system at 10 uM using Ser/Thr 16 Peptide as substrate after 60 mins by Z-LYTE assay relative to control
Sequence of Serine/threonine-protein kinase PLK1 (Homo sapiens) (P53350 whole entry, the tested form may be a part): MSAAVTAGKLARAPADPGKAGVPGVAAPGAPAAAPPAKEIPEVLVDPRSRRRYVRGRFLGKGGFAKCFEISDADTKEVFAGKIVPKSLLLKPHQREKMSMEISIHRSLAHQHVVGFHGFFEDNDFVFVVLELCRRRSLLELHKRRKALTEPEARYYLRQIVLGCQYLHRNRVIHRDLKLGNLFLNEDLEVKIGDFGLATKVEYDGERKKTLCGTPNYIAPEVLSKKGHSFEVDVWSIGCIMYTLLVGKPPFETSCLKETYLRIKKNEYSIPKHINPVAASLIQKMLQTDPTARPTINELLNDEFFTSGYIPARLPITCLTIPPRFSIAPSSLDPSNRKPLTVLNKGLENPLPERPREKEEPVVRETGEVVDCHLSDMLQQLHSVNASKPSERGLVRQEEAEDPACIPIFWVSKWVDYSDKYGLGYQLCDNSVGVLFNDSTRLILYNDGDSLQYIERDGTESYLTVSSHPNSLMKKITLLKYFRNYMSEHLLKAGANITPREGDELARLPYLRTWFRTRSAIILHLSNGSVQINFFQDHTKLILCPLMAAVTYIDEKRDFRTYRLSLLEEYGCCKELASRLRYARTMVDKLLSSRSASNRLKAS

[4] = target: Transcription initiation factor TFIID subunit 1 (Homo sapiens) (UniProt P21675); assay: Binding affinity to human partial length TAF1 bromodomain 2 (D1521 to D1656 residues) expressed in Escherichia coli BL21 cells assessed as residual binding level at 1 uM measured after 1 hr by quantitative PCR based BROMOscan assay relative to control
Sequence of Transcription initiation factor TFIID subunit 1 (Homo sapiens) (P21675 whole entry, the tested form may be a part): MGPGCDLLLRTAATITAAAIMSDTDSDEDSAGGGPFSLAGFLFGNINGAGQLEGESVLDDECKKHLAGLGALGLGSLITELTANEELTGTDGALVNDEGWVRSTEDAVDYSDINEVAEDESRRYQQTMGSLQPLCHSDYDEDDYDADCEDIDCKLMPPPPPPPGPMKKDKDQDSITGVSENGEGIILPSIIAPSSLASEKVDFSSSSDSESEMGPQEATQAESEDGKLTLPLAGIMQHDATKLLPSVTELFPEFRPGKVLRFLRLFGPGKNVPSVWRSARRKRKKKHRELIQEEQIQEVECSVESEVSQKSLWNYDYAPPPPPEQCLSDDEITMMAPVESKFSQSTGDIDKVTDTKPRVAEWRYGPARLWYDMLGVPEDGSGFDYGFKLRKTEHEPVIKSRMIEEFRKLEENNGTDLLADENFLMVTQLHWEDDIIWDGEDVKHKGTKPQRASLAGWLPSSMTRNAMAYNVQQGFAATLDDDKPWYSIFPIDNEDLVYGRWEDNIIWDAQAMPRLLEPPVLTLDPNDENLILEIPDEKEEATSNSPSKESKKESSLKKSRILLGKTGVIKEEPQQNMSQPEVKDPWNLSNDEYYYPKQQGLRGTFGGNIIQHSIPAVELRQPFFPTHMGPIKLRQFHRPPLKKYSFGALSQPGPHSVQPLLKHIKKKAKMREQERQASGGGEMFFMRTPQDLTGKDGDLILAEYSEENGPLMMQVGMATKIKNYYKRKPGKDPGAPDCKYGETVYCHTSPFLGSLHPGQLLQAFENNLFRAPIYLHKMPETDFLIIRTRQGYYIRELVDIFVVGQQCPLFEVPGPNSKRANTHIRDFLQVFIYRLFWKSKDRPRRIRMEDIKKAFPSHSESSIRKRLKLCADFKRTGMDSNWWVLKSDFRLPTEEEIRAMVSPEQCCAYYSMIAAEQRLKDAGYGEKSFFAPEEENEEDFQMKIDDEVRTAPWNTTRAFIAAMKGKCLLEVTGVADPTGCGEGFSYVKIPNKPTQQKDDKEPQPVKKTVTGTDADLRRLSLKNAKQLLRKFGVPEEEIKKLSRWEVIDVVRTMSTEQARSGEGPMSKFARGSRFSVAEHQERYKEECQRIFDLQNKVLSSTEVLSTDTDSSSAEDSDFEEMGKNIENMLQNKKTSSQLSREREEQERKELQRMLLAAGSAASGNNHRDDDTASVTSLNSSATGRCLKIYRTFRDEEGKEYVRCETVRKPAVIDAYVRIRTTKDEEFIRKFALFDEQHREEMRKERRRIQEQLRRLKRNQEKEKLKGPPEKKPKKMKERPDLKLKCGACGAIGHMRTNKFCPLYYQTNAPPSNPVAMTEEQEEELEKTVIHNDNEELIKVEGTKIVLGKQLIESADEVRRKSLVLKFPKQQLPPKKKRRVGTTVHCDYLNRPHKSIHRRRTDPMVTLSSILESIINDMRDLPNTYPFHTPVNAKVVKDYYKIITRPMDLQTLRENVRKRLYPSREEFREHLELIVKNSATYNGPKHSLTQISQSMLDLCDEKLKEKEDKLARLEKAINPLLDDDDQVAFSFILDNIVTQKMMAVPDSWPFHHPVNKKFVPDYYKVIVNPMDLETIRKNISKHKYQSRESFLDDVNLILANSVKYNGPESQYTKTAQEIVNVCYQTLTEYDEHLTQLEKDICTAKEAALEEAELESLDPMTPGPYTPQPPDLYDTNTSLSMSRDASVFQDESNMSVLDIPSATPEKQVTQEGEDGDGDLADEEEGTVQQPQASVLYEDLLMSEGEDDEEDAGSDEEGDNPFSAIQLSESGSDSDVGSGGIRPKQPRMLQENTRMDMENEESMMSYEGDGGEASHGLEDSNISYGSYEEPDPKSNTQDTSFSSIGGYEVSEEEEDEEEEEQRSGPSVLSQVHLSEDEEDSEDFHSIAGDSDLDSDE
Summary of the method: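 Bromodomain panel screen (32 bromodomains) run at 1 μM single concentration; primary binding reported as 'Percent Control', lower values meaning stronger interaction.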

RKO = assay: Antiproliferative activity against human RKO cells after 72 hrs by CCK8 or SRB assay; assay type: functional, cell-based
[5] = Half life in rat brain at 50 mg/kg, po; assay type: ADME, organism-based
CYP3A4 = CYP3A4 (Homo sapiens, UniProt P08684); assay: Reversible inhibition of CYP3A4 in human liver microsomes at 10 uM using midazolam or testosterone as substrate preincubated for 5 mins followed by NADPH addition and measured after 20 mins relative to control; assay type: ADME; details: probe midazolam or testosterone
Sequence of CYP3A4 (P08684 whole entry): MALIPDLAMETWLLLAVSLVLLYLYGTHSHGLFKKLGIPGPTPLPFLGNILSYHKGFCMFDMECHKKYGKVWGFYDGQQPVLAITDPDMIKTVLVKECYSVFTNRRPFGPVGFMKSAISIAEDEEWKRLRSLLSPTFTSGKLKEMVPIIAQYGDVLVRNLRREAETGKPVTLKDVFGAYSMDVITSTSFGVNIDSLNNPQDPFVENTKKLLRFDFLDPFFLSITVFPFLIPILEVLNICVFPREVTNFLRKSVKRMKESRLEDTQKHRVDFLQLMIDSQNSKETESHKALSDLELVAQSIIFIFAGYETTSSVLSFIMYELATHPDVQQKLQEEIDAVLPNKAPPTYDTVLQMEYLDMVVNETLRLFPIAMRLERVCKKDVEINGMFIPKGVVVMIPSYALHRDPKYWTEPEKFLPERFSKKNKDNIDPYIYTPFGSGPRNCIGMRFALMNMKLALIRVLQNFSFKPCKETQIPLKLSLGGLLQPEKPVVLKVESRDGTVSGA
Summary of the method: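 Human liver microsomes 0.2 mg/mL, 100 mM phosphate pH 7.4, 10 μM test compound, probe cocktail (10 μM midazolam, 100 μM testosterone, 10 μM dextromethorphan, 20 μM diclofenac, 100 μM phenacetin, 100 μM mephenytoin); organic solvent <1%; 5 min preincubation at 37 °C, started with NADPH-generating system, 20 min reaction; metabolite formation expressed relative to PBS control.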

[6] = AUC (0 to infinity) in rat plasma at 10 mg/kg, po; assay type: ADME, organism-based; parameters: dose 10 mg/kg, route oral, time infinity; summary of the method: as §1
[7] = target: CREB-binding protein (Homo sapiens) (UniProt Q92793); assay: Binding affinity to human partial length CREBBP (R1081 to G1197 residues) expressed in Escherichia coli BL21 cells assessed as residual binding level at 1 uM measured after 1 hr by quantitative PCR based BROMOscan assay relative to control
Summary of the method: (§2)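 A BROMOScan competition-binding panel of 32 bromodomains was run at a single 1 μM compound concentration. Results are primary-screen 'Percent Control', where lower values indicate stronger binding.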

[8] = Half life in rat plasma at 3 mg/kg, iv; assay type: ADME, organism-based
MV4-11 [9] = assay: Induction of apoptosis in human MV4-11 cells assessed as decrease in full-length caspase-8 level at 10 to 1000 nM after 24 hrs by Western blot analysis; assay type: functional, cell-based
Summary of the method: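 MV4-11 cells exposed to compound at the indicated doses for 24 h; lysates probed by Western blotting for the target protein, with GAPDH as loading control.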

[10] = AUC (0 to infinity) in rat plasma at 50 mg/kg, po; assay type: ADME, organism-based; parameters: dose 50 mg/kg, time infinity, route oral; summary of the method: as §1
Cytochrome P450 2D6 = Cytochrome P450 2D6 (Homo sapiens, UniProt P10635); assay: Time-dependent inhibition of CYP2D6 in human liver microsomes at 10 uM using dextromethorphan as substrate preincubated up to 30 mins followed by NADPH generating system addition and measured after 10 mins; assay type: ADME
Sequence of Cytochrome P450 2D6 (P10635 whole entry): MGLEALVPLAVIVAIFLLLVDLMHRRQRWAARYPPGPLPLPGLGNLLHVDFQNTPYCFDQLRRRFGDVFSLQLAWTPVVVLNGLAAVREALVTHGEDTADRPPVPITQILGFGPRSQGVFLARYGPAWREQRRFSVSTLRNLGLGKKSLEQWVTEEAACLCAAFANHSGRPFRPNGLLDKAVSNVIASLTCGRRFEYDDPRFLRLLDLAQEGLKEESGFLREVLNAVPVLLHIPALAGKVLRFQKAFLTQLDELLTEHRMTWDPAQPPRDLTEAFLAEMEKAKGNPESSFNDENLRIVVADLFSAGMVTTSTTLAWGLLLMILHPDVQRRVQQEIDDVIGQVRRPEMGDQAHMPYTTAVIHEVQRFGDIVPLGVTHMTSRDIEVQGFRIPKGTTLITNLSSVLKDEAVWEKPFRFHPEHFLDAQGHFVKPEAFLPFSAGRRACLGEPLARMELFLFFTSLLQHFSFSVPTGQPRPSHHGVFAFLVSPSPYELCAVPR
Summary of the method: (§3)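 Human liver microsomes 0.2 mg/mL, 100 mM phosphate pH 7.4, 10 μM test compound, preincubated 0, 5, 10 and 30 min at 37 °C; then NADPH plus probe cocktail (5 μM midazolam, 50 μM testosterone, 5 μM dextromethorphan, 10 μM diclofenac, 50 μM phenacetin, 50 μM S-(+)-mephenytoin) added; 10 min reaction; kobs in units of 10^-4/min.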

Cytochrome P450 1A2 = target: T1, Cytochrome P450 1A2 (Homo sapiens, UniProt P05177); assay: Time-dependent inhibition of CYP1A2 in human liver microsomes at 10 uM using phenacetin as substrate preincubated up to 30 mins followed by NADPH generating system addition and measured after 10 mins; assay type: ADME; summary of the method: as §3
T1 sequence (P05177 whole entry): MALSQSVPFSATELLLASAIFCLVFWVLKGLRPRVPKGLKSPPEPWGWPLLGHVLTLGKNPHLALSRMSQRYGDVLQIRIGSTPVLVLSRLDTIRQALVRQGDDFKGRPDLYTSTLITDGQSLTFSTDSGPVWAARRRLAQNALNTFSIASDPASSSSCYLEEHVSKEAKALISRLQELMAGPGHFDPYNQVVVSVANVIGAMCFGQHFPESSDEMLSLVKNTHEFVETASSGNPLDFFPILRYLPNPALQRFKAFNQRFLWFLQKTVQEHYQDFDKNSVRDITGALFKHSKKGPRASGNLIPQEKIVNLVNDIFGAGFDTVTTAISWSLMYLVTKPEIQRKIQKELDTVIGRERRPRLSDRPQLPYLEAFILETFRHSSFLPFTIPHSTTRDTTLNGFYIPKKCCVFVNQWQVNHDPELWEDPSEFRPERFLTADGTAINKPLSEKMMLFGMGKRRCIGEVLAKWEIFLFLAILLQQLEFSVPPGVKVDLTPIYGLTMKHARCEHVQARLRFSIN

[11] = target: Bromodomain-containing protein 3 (Homo sapiens) (UniProt Q15059); assay: Binding affinity to human partial length BRD3 bromodomain 1 (P24 to E144 residues) expressed in Escherichia coli BL21 cells assessed as residual binding level at 1 uM measured after 1 hr by quantitative PCR based BROMOscan assay relative to control; summary of the method: as §2
Sequence of Bromodomain-containing protein 3 (Homo sapiens) (Q15059 2-726 limits assumed): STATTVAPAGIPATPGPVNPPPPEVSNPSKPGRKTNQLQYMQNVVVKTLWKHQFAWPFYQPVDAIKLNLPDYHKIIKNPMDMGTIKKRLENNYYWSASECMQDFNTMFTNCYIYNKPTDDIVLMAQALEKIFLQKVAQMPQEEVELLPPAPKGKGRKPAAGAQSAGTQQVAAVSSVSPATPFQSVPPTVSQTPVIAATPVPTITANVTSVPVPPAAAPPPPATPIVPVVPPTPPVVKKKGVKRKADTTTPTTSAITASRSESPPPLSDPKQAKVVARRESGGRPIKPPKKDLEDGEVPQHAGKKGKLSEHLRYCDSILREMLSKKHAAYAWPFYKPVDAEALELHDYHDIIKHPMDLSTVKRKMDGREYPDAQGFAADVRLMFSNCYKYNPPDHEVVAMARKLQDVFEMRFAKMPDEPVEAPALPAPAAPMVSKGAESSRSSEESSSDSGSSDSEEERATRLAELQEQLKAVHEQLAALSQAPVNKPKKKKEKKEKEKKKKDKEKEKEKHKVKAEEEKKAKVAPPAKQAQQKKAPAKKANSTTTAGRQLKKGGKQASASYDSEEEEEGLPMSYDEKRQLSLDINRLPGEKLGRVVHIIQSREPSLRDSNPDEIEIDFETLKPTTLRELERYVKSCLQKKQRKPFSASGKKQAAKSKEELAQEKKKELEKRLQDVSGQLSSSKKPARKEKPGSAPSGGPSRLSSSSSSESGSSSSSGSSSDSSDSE

MV4-11 [12] = assay: Antitumor activity against human MV4-11 cells xenografted in po dosed Balb/c nude mouse assessed as tumor growth inhibition administered once daily and measured twice a week by caliper method; assay type: functional, organism-based
[13] = Tmax in ICR mouse plasma at 100 mg/kg, po administered via gavage measured after 0.25 to 24 hrs by UPLC/MS analysis; assay type: ADME, organism-based
Summary of the method: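 Male ICR mice dosed orally (3, 10 or 100 mg/kg, per line) in 1% DMSO/0.5% HPMC vehicle; plasma drug levels measured.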

[14] = Cmax in rat brain at 50 mg/kg, po; assay type: ADME, organism-based; parameters: dose 50 mg/kg, route oral
[15] = target: ATPase family AAA domain-containing protein 2 (Homo sapiens) (UniProt Q6PL18); assay: Binding affinity to human partial length ATAD2A (Q981 to R1108 residues) expressed in Escherichia coli BL21 cells assessed as residual binding level at 1 uM measured after 1 hr by quantitative PCR based BROMOscan assay relative to control; summary of the method: as §2
[16] = target: Bromodomain-containing protein 2 (Homo sapiens) (UniProt P25440); assay: Inhibition of BRD2 bromodomain 2 (unknown origin)
Sequence of Bromodomain-containing protein 2 (Homo sapiens) (P25440 whole entry, looked up): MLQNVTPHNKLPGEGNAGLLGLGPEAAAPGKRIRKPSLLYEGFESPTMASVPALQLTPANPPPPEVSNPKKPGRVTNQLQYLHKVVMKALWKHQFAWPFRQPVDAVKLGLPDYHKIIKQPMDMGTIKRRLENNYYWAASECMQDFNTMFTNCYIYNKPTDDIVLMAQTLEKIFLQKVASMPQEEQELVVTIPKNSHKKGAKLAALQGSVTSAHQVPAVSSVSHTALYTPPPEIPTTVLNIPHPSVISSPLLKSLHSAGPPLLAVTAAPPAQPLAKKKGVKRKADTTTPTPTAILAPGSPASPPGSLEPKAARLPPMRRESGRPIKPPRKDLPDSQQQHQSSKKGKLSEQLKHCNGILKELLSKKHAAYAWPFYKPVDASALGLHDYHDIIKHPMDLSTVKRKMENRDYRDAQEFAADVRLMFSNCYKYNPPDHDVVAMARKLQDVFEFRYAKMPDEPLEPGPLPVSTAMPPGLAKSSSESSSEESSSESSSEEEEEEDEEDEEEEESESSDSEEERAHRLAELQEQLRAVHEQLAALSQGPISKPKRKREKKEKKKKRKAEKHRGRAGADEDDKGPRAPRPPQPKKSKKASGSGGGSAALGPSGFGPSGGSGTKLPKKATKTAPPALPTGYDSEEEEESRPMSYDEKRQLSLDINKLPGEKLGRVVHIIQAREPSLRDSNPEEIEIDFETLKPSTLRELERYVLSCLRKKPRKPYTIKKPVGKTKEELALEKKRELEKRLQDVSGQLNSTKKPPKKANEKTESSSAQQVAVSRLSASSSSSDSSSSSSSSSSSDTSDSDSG
Summary of the method: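 Bromodomain binding panel (32 bromodomains) screened at 1 μM; primary binding read-out reported as percent of control, lower values meaning stronger binding.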

Cc1ccc(-n2nc(C(=O)N3C[C@@H](C)N[C@@H](C)C3)nc2-c2ccc3c(c2)N(C2CCCC2)[C@H](C)C(=O)N3C)cc1
Cmax [1]: 13800 ng/mL
AUC(0-inf) [2]: 2080 ng·h/mL
inhibition [3]: < 10%
Activity [4]: 5 to 20%
Activity (RKO): Active
half-life [5]: 9.3 h
inhibition at 20 min, 10 µM (CYP3A4): 23 to 28%
AUC(0-inf) [6]: 1270 ng·h/mL
Activity [7]: 50 to 70%
half-life [8]: 1.8 h
Activity (MV4-11 [9]): Active
AUC(0-inf) [10]: 4310 ng·h/mL
TDI (Cytochrome P450 2D6): Not Active
TDI (Cytochrome P450 1A2): Not Active
Activity [11]: < 5%
TGI (MV4-11 [12]): Dose-dependent effect
Tmax [13]: 1.5 h
Cmax [14]: 87.6 ng/mL
Activity [15]: 70 to 100%
inhibition [16]: Active
